Source: ChEMBL document CHEMBL1687785, “ampG gene of Pseudomonas aeruginosa and its role in β-lactamase expression” (2010)
≈ marks a conversion by molar mass, not a printed value.

What was measured:
[1] = test system: Pseudomonas aeruginosa; test: Antimicrobial activity against Pseudomonas aeruginosa isolate 7 obtained from cystic fibrosis patients after 16 to 20 hrs by broth microdilution method; type: functional
Outline: (§1)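 CLSI broth microdilution in Mueller-Hinton broth, serial 2-fold antibiotic dilutions. Inoculum about 10^4 cells per well, taken from starter cultures grown to OD600 0.5. MIC was the lowest antibiotic concentration preventing growth after 16 to 20 h at 37°C. Each MIC was determined in triplicate.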

[2] = test system: Pseudomonas aeruginosa; test: Antimicrobial activity against Pseudomonas aeruginosa isolate 6 obtained from cystic fibrosis patients after 16 to 20 hrs by broth microdilution method in presence of 120 uM carbonyl cyanide m-chlorophenyl-hydrazone; type: functional
Outline: (§2)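 CLSI broth microdilution in Mueller-Hinton broth with serial antibiotic dilutions. CCCP was added from a 10 mM DMSO stock to 120 μM final, then the bacterial culture was added as inoculum (about 10^4 cells from OD600 0.5 starter cultures). MIC was the lowest concentration preventing growth after 16 to 20 h at 37°C, run in triplicate.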

[3] = test system: Pseudomonas aeruginosa; test: Antimicrobial activity against Pseudomonas aeruginosa isolate 12 obtained from cystic fibrosis patients after 16 to 20 hrs by broth microdilution method; type: functional
Outline: (§3)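 CLSI broth microdilution: 2-fold serial antibiotic dilutions in Mueller-Hinton broth, inoculated with about 10^4 cells per 100 μl from starter cultures grown to OD600 0.5. MIC is the lowest concentration preventing growth after 16-20 h at 37°C. Triplicate.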

[4] = test system: Pseudomonas aeruginosa; test: Antimicrobial activity against Pseudomonas aeruginosa isolate 4 obtained from cystic fibrosis patients after 16 to 20 hrs by broth microdilution method; type: functional; outline: as §1
[5] = test system: Pseudomonas aeruginosa; test: Antimicrobial activity against Pseudomonas aeruginosa isolate 1 obtained from cystic fibrosis patients after 16 to 20 hrs by broth microdilution method in presence of 120 uM carbonyl cyanide m-chlorophenyl-hydrazone; type: functional
Outline: (§4)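 CLSI broth microdilution in Mueller-Hinton broth with CCCP added from a 10 mM DMSO stock to 120 μM final, alongside 2-fold serial antibiotic dilutions. Inoculum from starter cultures grown to OD600 0.5. MIC is the lowest concentration preventing growth after 16-20 h at 37°C. Triplicate.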

[6] = test system: Pseudomonas aeruginosa; test: Antimicrobial activity against Pseudomonas aeruginosa isolate 13 obtained from cystic fibrosis patients after 16 to 20 hrs by broth microdilution method in presence of 120 uM carbonyl cyanide m-chlorophenyl-hydrazone; type: functional; outline: as §4
[7] = test system: Pseudomonas aeruginosa; test: Antimicrobial activity against Pseudomonas aeruginosa isolate 16 obtained from cystic fibrosis patients after 16 to 20 hrs by broth microdilution method; type: functional; outline: as §3
[8] = test system: Pseudomonas aeruginosa; test: Antimicrobial activity against Pseudomonas aeruginosa isolate 1 obtained from cystic fibrosis patients after 16 to 20 hrs by broth microdilution method; type: functional; outline: as §3
[9] = test system: Pseudomonas aeruginosa; test: Antimicrobial activity against Pseudomonas aeruginosa isolate 4 obtained from cystic fibrosis patients after 16 to 20 hrs by broth microdilution method in presence of 120 uM carbonyl cyanide m-chlorophenyl-hydrazone; type: functional; outline: as §2
[10] = test system: Pseudomonas aeruginosa; test: Antimicrobial activity against Pseudomonas aeruginosa isolate 14 obtained from cystic fibrosis patients after 16 to 20 hrs by broth microdilution method in presence of 120 uM carbonyl cyanide m-chlorophenyl-hydrazone; type: functional; outline: as §4
[11] = test system: Pseudomonas aeruginosa; test: Antimicrobial activity against Pseudomonas aeruginosa isolate 3 obtained from cystic fibrosis patients after 16 to 20 hrs by broth microdilution method in presence of 120 uM carbonyl cyanide m-chlorophenyl-hydrazone; type: functional; outline: as §2
[12] = test system: Pseudomonas aeruginosa; test: Antimicrobial activity against Pseudomonas aeruginosa isolate 9 obtained from cystic fibrosis patients after 16 to 20 hrs by broth microdilution method; type: functional; outline: as §1
[13] = test system: Pseudomonas aeruginosa; test: Antimicrobial activity against Pseudomonas aeruginosa isolate 18 obtained from cystic fibrosis patients after 16 to 20 hrs by broth microdilution method; type: functional; outline: as §1
[14] = test system: Pseudomonas aeruginosa; test: Antimicrobial activity against Pseudomonas aeruginosa isolate 11 obtained from cystic fibrosis patients after 16 to 20 hrs by broth microdilution method in presence of 120 uM carbonyl cyanide m-chlorophenyl-hydrazone; type: functional; outline: as §4
[15] = test system: Pseudomonas aeruginosa; test: Antimicrobial activity against Pseudomonas aeruginosa isolate 14 obtained from cystic fibrosis patients after 16 to 20 hrs by broth microdilution method; type: functional; outline: as §3
[16] = test system: Pseudomonas aeruginosa; test: Antimicrobial activity against Pseudomonas aeruginosa isolate 6 obtained from cystic fibrosis patients after 16 to 20 hrs by broth microdilution method; type: functional; outline: as §1
[17] = test system: Pseudomonas aeruginosa; test: Antimicrobial activity against Pseudomonas aeruginosa isolate 10 obtained from cystic fibrosis patients after 16 to 20 hrs by broth microdilution method; type: functional; outline: as §3
[18] = test system: Pseudomonas aeruginosa; test: Antimicrobial activity against Pseudomonas aeruginosa isolate 2 obtained from cystic fibrosis patients after 16 to 20 hrs by broth microdilution method in presence of 120 uM carbonyl cyanide m-chlorophenyl-hydrazone; type: functional; outline: as §2
[19] = test system: Pseudomonas aeruginosa; test: Antimicrobial activity against Pseudomonas aeruginosa isolate 7 obtained from cystic fibrosis patients after 16 to 20 hrs by broth microdilution method in presence of 120 uM carbonyl cyanide m-chlorophenyl-hydrazone; type: functional; outline: as §2
[20] = test system: Pseudomonas aeruginosa; test: Antimicrobial activity against Pseudomonas aeruginosa isolate 10 obtained from cystic fibrosis patients after 16 to 20 hrs by broth microdilution method in presence of 120 uM carbonyl cyanide m-chlorophenyl-hydrazone; type: functional; outline: as §4
[21] = test system: Pseudomonas aeruginosa; test: Antimicrobial activity against Pseudomonas aeruginosa isolate 17 obtained from cystic fibrosis patients after 16 to 20 hrs by broth microdilution method in presence of 120 uM carbonyl cyanide m-chlorophenyl-hydrazone; type: functional; outline: as §2
[22] = test system: Pseudomonas aeruginosa; test: Antimicrobial activity against Pseudomonas aeruginosa isolate 8 obtained from cystic fibrosis patients after 16 to 20 hrs by broth microdilution method in presence of 120 uM carbonyl cyanide m-chlorophenyl-hydrazone; type: functional; outline: as §2
[23] = test system: Pseudomonas aeruginosa; test: Antimicrobial activity against Pseudomonas aeruginosa isolate 17 obtained from cystic fibrosis patients after 16 to 20 hrs by broth microdilution method; type: functional; outline: as §1
[24] = test system: Pseudomonas aeruginosa; test: Antimicrobial activity against Pseudomonas aeruginosa isolate 15 obtained from cystic fibrosis patients after 16 to 20 hrs by broth microdilution method in presence of 120 uM carbonyl cyanide m-chlorophenyl-hydrazone; type: functional; outline: as §4
[25] = test system: Pseudomonas aeruginosa; test: Antimicrobial activity against Pseudomonas aeruginosa isolate 9 obtained from cystic fibrosis patients after 16 to 20 hrs by broth microdilution method in presence of 120 uM carbonyl cyanide m-chlorophenyl-hydrazone; type: functional; outline: as §2
[26] = test system: Pseudomonas aeruginosa; test: Antimicrobial activity against Pseudomonas aeruginosa isolate 5 obtained from cystic fibrosis patients after 16 to 20 hrs by broth microdilution method in presence of 120 uM carbonyl cyanide m-chlorophenyl-hydrazone; type: functional; outline: as §2
[27] = test system: Pseudomonas aeruginosa; test: Antimicrobial activity against Pseudomonas aeruginosa isolate 16 obtained from cystic fibrosis patients after 16 to 20 hrs by broth microdilution method in presence of 120 uM carbonyl cyanide m-chlorophenyl-hydrazone; type: functional; outline: as §4
[28] = test system: Pseudomonas aeruginosa; test: Antimicrobial activity against Pseudomonas aeruginosa isolate 2 obtained from cystic fibrosis patients after 16 to 20 hrs by broth microdilution method; type: functional; outline: as §1
[29] = test system: Pseudomonas aeruginosa; test: Antimicrobial activity against Pseudomonas aeruginosa isolate 12 obtained from cystic fibrosis patients after 16 to 20 hrs by broth microdilution method in presence of 120 uM carbonyl cyanide m-chlorophenyl-hydrazone; type: functional; outline: as §4
[30] = test system: Pseudomonas aeruginosa; test: Antimicrobial activity against Pseudomonas aeruginosa isolate 5 obtained from cystic fibrosis patients after 16 to 20 hrs by broth microdilution method; type: functional; outline: as §1
[31] = test system: Pseudomonas aeruginosa; test: Antimicrobial activity against Pseudomonas aeruginosa isolate 13 obtained from cystic fibrosis patients after 16 to 20 hrs by broth microdilution method; type: functional; outline: as §3
[32] = test system: Pseudomonas aeruginosa; test: Antimicrobial activity against Pseudomonas aeruginosa isolate 11 obtained from cystic fibrosis patients after 16 to 20 hrs by broth microdilution method; type: functional; outline: as §3
[33] = test system: Pseudomonas aeruginosa; test: Antimicrobial activity against Pseudomonas aeruginosa isolate 18 obtained from cystic fibrosis patients after 16 to 20 hrs by broth microdilution method in presence of 120 uM carbonyl cyanide m-chlorophenyl-hydrazone; type: functional; outline: as §2
[34] = test system: Pseudomonas aeruginosa; test: Antimicrobial activity against Pseudomonas aeruginosa isolate 3 obtained from cystic fibrosis patients after 16 to 20 hrs by broth microdilution method; type: functional; outline: as §1
[35] = test system: Pseudomonas aeruginosa; test: Antimicrobial activity against Pseudomonas aeruginosa isolate 8 obtained from cystic fibrosis patients after 16 to 20 hrs by broth microdilution method; type: functional; outline: as §1
[36] = test system: Pseudomonas aeruginosa; test: Antimicrobial activity against Pseudomonas aeruginosa isolate 15 obtained from cystic fibrosis patients after 16 to 20 hrs by broth microdilution method; type: functional; outline: as §3
[37] = biological target: Beta-lactamase (Pseudomonas aeruginosa (strain ATCC 15692 / PAO1 / 1C / PRS 101 / LMG12228)) (UniProt P24735); test: Inhibition of ampD, ampDh2, ampDh3 and ampG deficient Pseudomonas aeruginosa PAO1 AmpC assessed as nitrocefin hydrolyzed per mg of protein at 120 uM by UV spectrophotometry
Outline: (§5)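 Cells cultured with or without 120 μM CCCP; crude extracts made by sonication; β-lactamase measured by UV spectrophotometry with 100 μM nitrocefin substrate at 30°C; specific activity as nmol nitrocefin hydrolyzed per min per mg protein (BCA, BSA standard); triplicate, averaged.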

[38] = biological target: Beta-lactamase (Pseudomonas aeruginosa (strain ATCC 15692 / PAO1 / 1C / PRS 101 / LMG12228)) (UniProt P24735); test: Inhibition of ampD, ampDh2, ampDh3 and ampG deficient Pseudomonas aeruginosa PAO1 AmpC harboring pZY0901 conferring resistance to gentamycin assessed as nitrocefin hydrolyzed per mg of protein at 120 uM by UV spectrophotometry; outline: as §5
[39] = biological target: Beta-lactamase (Pseudomonas aeruginosa (strain ATCC 15692 / PAO1 / 1C / PRS 101 / LMG12228)) (UniProt P24735); test: Inhibition of ampD, ampDh2 and ampDh3 deficient Pseudomonas aeruginosa PAO1 AmpC assessed as nitrocefin hydrolyzed per mg of protein at 120 uM by UV spectrophotometry; outline: as §5

Beta-lactamase (Pseudomonas aeruginosa (strain ATCC 15692 / PAO1 / 1C / PRS 101 / LMG12228)), sequence (P24735 27-397 limits assumed): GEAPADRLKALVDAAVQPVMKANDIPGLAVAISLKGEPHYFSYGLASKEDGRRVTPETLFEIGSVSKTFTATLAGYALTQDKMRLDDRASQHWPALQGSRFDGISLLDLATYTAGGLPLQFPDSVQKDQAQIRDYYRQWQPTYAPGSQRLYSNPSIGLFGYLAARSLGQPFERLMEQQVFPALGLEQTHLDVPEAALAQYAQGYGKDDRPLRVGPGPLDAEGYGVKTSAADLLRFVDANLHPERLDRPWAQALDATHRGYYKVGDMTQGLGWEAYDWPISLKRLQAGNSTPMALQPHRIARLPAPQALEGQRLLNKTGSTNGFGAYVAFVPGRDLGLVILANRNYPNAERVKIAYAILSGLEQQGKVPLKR

Structure (SMILES) | MIC [1] [µg/mL] | MIC [2] [µg/mL] | MIC [3] [µg/mL] | MIC [4] [µg/mL] | MIC [5] [µg/mL] | MIC [6] [µg/mL] | MIC [7] [µg/mL] | MIC [8] [µg/mL] | MIC [9] [µg/mL] | MIC [10] [µg/mL] | MIC [11] [µg/mL] | MIC [12] [µg/mL] | MIC [13] [µg/mL] | MIC [14] [µg/mL] | MIC [15] [µg/mL] | MIC [16] [µg/mL] | MIC [17] [µg/mL] | MIC [18] [µg/mL] | MIC [19] [µg/mL] | MIC [20] [µg/mL] | also measured
CN(C)[C@@H]1C(O)=C(C(N)=O)C(=O)[C@@]2(O)C(O)=C3C(=O)c4c(O)cccc4[C@@](C)(O)[C@H]3C[C@@H]12 [TETRACYCLINE] | 8 (≈ 18 µM) | 8 | 8 (≈ 18 µM) | 8 (≈ 18 µM) | 8 | 8 | 8 (≈ 18 µM) | 8 (≈ 18 µM) | 8 | 8 | 8 | 8 (≈ 18 µM) | 16 (≈ 36 µM) | 8 | 8 (≈ 18 µM) | 8 (≈ 18 µM) | 8 (≈ 18 µM) | 8 | 8 | 8 | MIC [21]: 8 µg/mL; MIC [22]: 8 µg/mL; MIC [23]: 8 µg/mL (≈ 18 µM); MIC [24]: 8 µg/mL; MIC [25]: 8 µg/mL; MIC [26]: 8 µg/mL; MIC [27]: 8 µg/mL; MIC [28]: 8 µg/mL (≈ 18 µM); MIC [29]: 8 µg/mL; MIC [30]: 8 µg/mL (≈ 18 µM); MIC [31]: 8 µg/mL (≈ 18 µM); MIC [32]: 8 µg/mL (≈ 18 µM); MIC [33]: 8 µg/mL; MIC [34]: 8 µg/mL (≈ 18 µM); MIC [35]: 16 µg/mL (≈ 36 µM); MIC [36]: 8 µg/mL (≈ 18 µM)
N#CC(C#N)=NNc1cccc(Cl)c1 | – | – | – | – | – | – | – | – | – | – | – | – | – | – | – | – | – | – | – | – | Activity [37]: 3 nmol/min; Activity [38]: 2800 nmol/min; Activity [39]: 1220 nmol/min
O=C(N[C@H](CO)[C@H](O)c1ccc([N+](=O)[O-])cc1)C(Cl)Cl [CHLORAMPHENICOL] | 8 (≈ 24.8 µM) | 8 | 8 (≈ 24.8 µM) | 32 (≈ 99 µM) | 64 | 8 | 8 (≈ 24.8 µM) | 256 (≈ 792 µM) | 32 | 8 | 64 | 16 (≈ 49.5 µM) | 32 (≈ 99 µM) | 32 | 16 (≈ 49.5 µM) | 8 (≈ 24.8 µM) | 32 (≈ 99 µM) | 256 | 8 | 8 | MIC [21]: 8 µg/mL; MIC [22]: 32 µg/mL; MIC [23]: 8 µg/mL (≈ 24.8 µM); MIC [24]: 8 µg/mL; MIC [25]: 16 µg/mL; MIC [26]: 32 µg/mL; MIC [27]: 8 µg/mL; MIC [28]: 256 µg/mL (≈ 792 µM); MIC [29]: 8 µg/mL; MIC [30]: 32 µg/mL (≈ 99 µM); MIC [31]: 32 µg/mL (≈ 99 µM); MIC [32]: 32 µg/mL (≈ 99 µM); MIC [33]: 32 µg/mL; MIC [34]: 256 µg/mL (≈ 792 µM); MIC [35]: 32 µg/mL (≈ 99 µM); MIC [36]: 8 µg/mL (≈ 24.8 µM)
